Published values collected from several papers.
SLCO1B3: Solute carrier organic anion transporter family member 1B3 (SLCO1B3, Homo sapiens, UniProt Q9NPD5)

Nc1ccn([C@@H]2O[C@H](CO)[C@@H](O)C2(F)F)c(=O)n1
viability (MCF7; cell growth or viability, MTT; 10 µg/mL, 24 h): 20.7%

CC(C)(N)COCC(=O)N1CCC[C@H](C(=O)NCc2nc(-c3ccc(C(F)(F)F)cc3)cs2)C1
microsomal CLint (metabolic stability; male Sprague-Dawley rat, liver microsomes; 0.5 µM): 9.9 µL/min/mg

N#C[C@@]1(c2ccc3c(N)ncnn23)O[C@H](COC(=O)C2CCCCC2)[C@@H](O)[C@H]1O
CC50 (HEp-2; cell growth or viability, CCK-8; 5 days): 44.7 µM

COc1ccc2c(c1)CN(C(=O)CCN1CCC(Cc3ccccc3)CC1)CC[S@@+]2[O-]
clearance (male human, plasma; intravenous, 0.15 mg/kg, healthy volunteers): 223 mL/min

COCC(=O)N1CCC[C@H](C(=O)NCc2nc(-c3ccc(C)nc3)cs2)C1
microsomal CLint (metabolic stability; human, liver microsomes; 0.5 µM): 5.1 µL/min/mg

CC[C@H](C)[C@H](N)C(=O)OC[C@H]1O[C@@](C#N)(c2ccc3c(N)ncnn23)[C@H](O)[C@@H]1O
CC50 (HEp-2; cell growth or viability, CCK-8; 5 days): > 100 µM

CCONC(=O)N1CCC[C@H](C(=O)NCc2nc(-c3ccccc3)cs2)C1
microsomal CLint (metabolic stability; human, liver microsomes; 0.5 µM): 10 µL/min/mg

O=C1CCC(N2C(=O)c3cccc(NCCc4cn(Cc5ccc(-c6nc7cc(-c8ccccc8)ccn7c6Nc6ccc(C(=O)O)cc6)cc5)nn4)c3C2=O)C(=O)N1 (centres unmarked)
CC50 (MCF7; cell growth or viability; 72 h): 108 µM

COCC(=O)N1CCC[C@H](C(=O)NCc2nc(-c3cncnc3)cs2)C1
microsomal CLint (metabolic stability; human, liver microsomes; 0.5 µM): < 7 µL/min/mg

CCC(CC)COC(=O)[C@H](C)N[P@](=O)(OC[C@H]1O[C@@](C#N)(c2ccc3c(N)ncnn23)[C@H](O)[C@@H]1O)Oc1ccccc1
CC50 (HEp-2; cell growth or viability, CCK-8; 5 days): 2.95 µM

CCc1cc(=O)oc2cc(OC(CC)C(=O)c3ccccc3)ccc12 (centres unmarked)
CC50 (TZM-bl; cell growth or viability, resazurin): > 12.5 µM

CC(C)C(=O)OC[C@H]1O[C@@](C#N)(c2ccc3c(N)ncnn23)[C@H](O)[C@@H]1O
CC50 (HEp-2; cell growth or viability, CCK-8; 5 days): 81.6 µM

NC/C(=C\F)COc1cccc(Cn2c(=S)[nH]c(=O)c3[nH]cnc32)c1
inhibition (SLCO1B3; transporter uptake, inhibitor; 30 µM): < 50%

O=C(O)COc1cccc(-c2nc(Nc3ccc4[nH]ncc4c3)c3ccccc3n2)c1
IC50 (SLCO1B3; transporter uptake, inhibitor): 1.55 µM
